Measurements from ChEMBL document CHEMBL2311385, “Enhancing macrocyclic diterpenes as multidrug-resistance reversers: structure-activity studies on jolkinol D derivatives” (J Med Chem, 2013).

Key:
[1] = biological target: T1, ATP-dependent translocase ABCB1 (Homo sapiens, UniProt P08183); assay: Inhibition of human Pgp expressed in mouse L5178Y cells assessed as potentiation of doxorubicin-induced cytotoxicity after 48 hrs by MTT assay; format: cell-based
Outline: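 Checkerboard combination with doxorubicin (14.7–0.1 μM) across one axis and 2-fold dilutions of modifier on the other, at a fixed drug ratio. MDR L5178Y cells seeded at 2 × 10^5 cells/mL and incubated 48 h, growth read by MTT. Combination index from the Chou–Talalay median-effect equation at 50% inhibition, using the best combination ratio. CI <1 synergy, =1 additivity, >1 antagonism.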

P-gp (ABCB1) = P-gp (ABCB1) (Homo sapiens, UniProt P08183); assay: Inhibition of human Pgp expressed in mouse L5178Y cells assessed as reversal of chemoresistance at 20 uM after 10 mins by flow cytometric analysis; format: cell-based
Outline: (§1)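 MDR L5178Y cells preincubated 10 min with compound, then loaded with rhodamine-123 (5.2 μM final) for 20 min at 37 °C and read by flow cytometry. The percentage of cells reverted to a chemosensitive phenotype was obtained by Overton cumulative histogram subtraction, channel by channel.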

[2] = biological target: T1, ATP-dependent translocase ABCB1; assay: Inhibition of human Pgp-mediated rhodamine 123 efflux expressed in mouse L5178Y cells assessed as fluorescence activity ratio at 20 uM after 10 mins by flow cytometric analysis; format: cell-based
Outline: (§2)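 PAR and MDR L5178Y cells at 2 × 10^6 cells/mL in serum-free McCoy's 5A, compound at 2 or 20 μM. Verapamil 22 μM as positive control, DMSO 2% as solvent control. After 10 min at room temperature, rhodamine-123 added (5.2 μM final) for 20 min at 37 °C. Cells washed twice, resuspended in PBS, and mean FL-1 of 20 000 cells read by flow cytometry. FAR = (MDR treated/untreated)/(PAR treated/untreated).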

[3] = biological target: T1, ATP-dependent translocase ABCB1; assay: Inhibition of human Pgp-mediated rhodamine 123 efflux expressed in mouse L5178Y cells assessed as reversal of chemoresistance after 10 mins by flow cytometric analysis; format: cell-based; outline: as §1
[4] = biological target: T1, ATP-dependent translocase ABCB1; assay: Inhibition of human Pgp-mediated rhodamine 123 efflux expressed in mouse L5178Y cells assessed as fluorescence activity ratio at 2 uM after 10 mins by flow cytometric analysis; format: cell-based; outline: as §2
L5178Y [5] = assay: Cytotoxicity against chemoresistant mouse L5178Y cells expressing human MDR1 gene after 72 hrs by MTT assay; format: ADME, cell-based
Outline: (§3)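 L5178Y parental and human MDR1-transfected mouse T-cell lymphoma cells grown in McCoy's 5A with 10% heat-inactivated horse serum at 37 °C, 5% CO2. Cells seeded at 1 × 10^5/mL and given 2-fold serial dilutions in duplicate wells for 72 h. MTT added for 4 h, then SDS overnight, OD 550 nm (ref 630). IC50 from curve fitting over three independent experiments. Selectivity index = IC50(PAR)/IC50(MDR).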

L5178Y [6] = assay: Cytotoxicity against chemosensitive mouse L5178Y cells after 72 hrs by MTT assay; format: cell-based; outline: as §3
[7] = test system: P-glycoprotein 1 / MDR1 (Homo sapiens); assay: Selectivity index, ratio of IC50 for chemosensitive mouse L5178Y cells to IC50 for chemoresistant mouse L5178Y cells expressing human MDR1 gene
L5178Y [8] = assay: Toxicity against chemoresistant mouse L5178Y cells expressing human MDR1 gene at >40 uM after 10 mins by flow cytometric analysis; format: cell-based
Outline: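 Toxicity during the rhodamine-123 accumulation assay, tested at 2, 20, 40 and 80 μM, was judged from shifts in flow-cytometric forward scatter and side scatter.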

T1 sequence (P08183 whole entry): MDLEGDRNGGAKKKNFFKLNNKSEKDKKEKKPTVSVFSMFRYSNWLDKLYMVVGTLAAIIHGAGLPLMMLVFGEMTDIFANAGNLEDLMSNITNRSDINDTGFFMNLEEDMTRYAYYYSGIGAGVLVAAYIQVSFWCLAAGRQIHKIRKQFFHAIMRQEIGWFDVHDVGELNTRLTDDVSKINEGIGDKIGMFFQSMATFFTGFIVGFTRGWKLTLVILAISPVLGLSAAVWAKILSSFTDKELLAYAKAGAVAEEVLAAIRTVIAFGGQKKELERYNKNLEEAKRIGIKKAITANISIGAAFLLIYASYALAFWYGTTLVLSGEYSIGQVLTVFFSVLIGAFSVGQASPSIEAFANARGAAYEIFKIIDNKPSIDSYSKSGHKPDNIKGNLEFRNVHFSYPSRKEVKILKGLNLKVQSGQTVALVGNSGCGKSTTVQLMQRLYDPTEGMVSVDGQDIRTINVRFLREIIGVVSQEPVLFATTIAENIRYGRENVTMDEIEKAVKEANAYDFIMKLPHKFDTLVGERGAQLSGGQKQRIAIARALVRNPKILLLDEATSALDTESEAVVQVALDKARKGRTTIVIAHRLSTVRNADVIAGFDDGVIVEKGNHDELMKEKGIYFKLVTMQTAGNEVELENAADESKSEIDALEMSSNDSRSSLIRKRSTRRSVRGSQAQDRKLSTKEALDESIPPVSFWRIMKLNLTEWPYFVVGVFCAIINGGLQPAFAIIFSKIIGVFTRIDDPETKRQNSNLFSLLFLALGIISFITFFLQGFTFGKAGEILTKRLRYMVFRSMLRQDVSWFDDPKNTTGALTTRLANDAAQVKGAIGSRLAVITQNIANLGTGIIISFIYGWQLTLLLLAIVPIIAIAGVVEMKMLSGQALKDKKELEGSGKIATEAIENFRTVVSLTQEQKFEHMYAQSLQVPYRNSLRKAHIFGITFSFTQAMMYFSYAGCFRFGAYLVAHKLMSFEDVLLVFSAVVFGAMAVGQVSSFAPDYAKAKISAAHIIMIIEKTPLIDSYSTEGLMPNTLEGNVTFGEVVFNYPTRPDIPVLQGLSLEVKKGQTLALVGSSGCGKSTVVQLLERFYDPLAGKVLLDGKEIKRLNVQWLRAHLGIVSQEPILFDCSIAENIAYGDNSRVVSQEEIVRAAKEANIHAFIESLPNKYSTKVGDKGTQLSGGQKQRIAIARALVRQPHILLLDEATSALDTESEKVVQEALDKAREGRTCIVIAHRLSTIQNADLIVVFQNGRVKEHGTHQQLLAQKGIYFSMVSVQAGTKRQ
Chain of P-gp (ABCB1) (P08183 whole entry): as above

inhibition at 10 min, 20 µM (P-gp (ABCB1)) [%] | Ratio [2] | inhibition (INH) [3] | Ratio [4] | SMILES | CI [1] | IC50 (L5178Y [5]) [µM] | IC50 (L5178Y [6]) [µM] | selectivity ratio [7] | Activity (L5178Y [8])
95 | 109.17 | Dose-dependent effect | 28.09 | COc1ccc(C(=O)O[C@H]2[C@@H](C)C[C@]3(OC(C)=O)C(=O)/C(C)=C/[C@@H]4[C@H](CC/C(C)=C/[C@@H]23)C4(C)C)cc1 [JOLKINOATE K] | 0.3 | 32.7 | 21.7 | 0.7 | –
– | 0.92 | – | 0.79 | CC(=O)O[C@]12C[C@H](C)[C@H](O)[C@@H]1/C=C(\C)CC[C@H]1[C@@H](/C=C(\C)C2=O)C1(C)C [JOLKINOL D] | 0.26 | 99.7 | 89.9 | 0.9 | –
– | 56.88 | Dose-dependent effect | 21.11 | CC(=O)O[C@]12C[C@H](C)[C@H](OC(=O)c3ccc(C)cc3)[C@@H]1/C=C(\C)CC[C@H]1[C@@H](/C=C(\C)C2=O)C1(C)C [JOLKINOATE J] | 0.26 | 45.1 | 41.2 | 0.9 | –
– | 3.38 | – | 0.84 | C/C1=C\[C@H]2[C@@H](O)[C@@H](C)C[C@]2(O)C(=O)/C(C)=C/[C@@H]2[C@H](CC1)C2(C)C [JOLKINODIOL] | 0.65 | 48.9 | 36.4 | 0.7 | –
– | 28.66 | – | 9.32 | CC(=O)O[C@]12C[C@H](C)[C@H](OC(=O)c3cccc(C(F)(F)F)c3)[C@@H]1/C=C(\C)CC[C@H]1[C@@H](/C=C(\C)C2=O)C1(C)C [JOLKINOATE L] | 0.27 | 52.6 | 44 | 0.8 | –
– | 52.77 | Dose-dependent effect | 16.06 | CC(=O)O[C@]12C[C@H](C)[C@H](OS(=O)(=O)c3ccccc3)[C@@H]1/C=C(\C)CC[C@H]1[C@@H](/C=C(\C)C2=O)C1(C)C [JOLKINOATE M] | 0.21 | 15 | 12.1 | 0.8 | –

Continued, compound first:

SMILES | inhibition at 10 min, 20 µM (P-gp (ABCB1)) [%] | Ratio [2] | inhibition (INH) [3] | Ratio [4] | CI [1] | IC50 (L5178Y [5]) [µM] | IC50 (L5178Y [6]) [µM] | selectivity ratio [7] | Activity (L5178Y [8])
CCCC(C)C(=O)O[C@H]1[C@@H](C)C[C@]2(OC(C)=O)C(=O)/C(C)=C/[C@@H]3[C@H](CC/C(C)=C/[C@@H]12)C3(C)C (stereo not given in full) [JOLKINOATE E] | – | 12.13 | – | 7.14 | 0.23 | 18.8 | 17.2 | 0.9 | Toxic
CC(=O)O[C@]12C[C@H](C)[C@H](OC(=O)c3ccccc3)[C@@H]1/C=C(\C)CC[C@H]1[C@@H](/C=C(\C)C2=O)C1(C)C [JOLKINOATE I] | 70.2 | 84.22 | Dose-dependent effect | 24.15 | 0.35 | 33.1 | 34.7 | 1 | –
CCC(CC)C(=O)O[C@H]1[C@@H](C)C[C@]2(OC(C)=O)C(=O)/C(C)=C/[C@@H]3[C@H](CC/C(C)=C/[C@@H]12)C3(C)C [JOLKINOATE F] | – | 77.25 | – | 4.99 | 0.25 | 14.7 | 14.3 | 1 | Toxic
CCCC(=O)O[C@H]1[C@@H](C)C[C@]2(OC(C)=O)C(=O)/C(C)=C/[C@@H]3[C@H](CC/C(C)=C/[C@@H]12)C3(C)C [JOLKINOATE C] | – | 107.89 | – | 5.15 | 0.39 | 26.8 | 24 | 0.9 | Toxic
CC(=O)O[C@H]1[C@@H](C)C[C@]2(OC(C)=O)C(=O)/C(C)=C/[C@@H]3[C@H](CC/C(C)=C/[C@@H]12)C3(C)C [JOLKINOATE A] | – | 33.76 | – | 1.16 | 0.18 | 60.4 | 38.2 | 0.6 | –
CCCCCCCCCCCC(=O)O[C@H]1[C@@H](C)C[C@]2(OC(C)=O)C(=O)/C(C)=C/[C@@H]3[C@H](CC/C(C)=C/[C@@H]12)C3(C)C [JOLKINOATE D] | – | 25.69 | – | 1.74 | 2.02 | 60.3 | 38.7 | 0.6 | –
CCCCC(CC)C(=O)O[C@H]1[C@@H](C)C[C@]2(OC(C)=O)C(=O)/C(C)=C/[C@@H]3[C@H](CC/C(C)=C/[C@@H]12)C3(C)C (stereo not given in full) [JOLKINOATE G] | – | 52.66 | – | 10.55 | 0.31 | 48.9 | 20.6 | 0.4 | Toxic
CCC(=O)O[C@H]1[C@@H](C)C[C@]2(OC(C)=O)C(=O)/C(C)=C/[C@@H]3[C@H](CC/C(C)=C/[C@@H]12)C3(C)C [JOLKINOATE B] | – | 30.64 | – | 2.95 | 0.34 | 22.2 | 18.3 | 0.8 | Toxic
